Measured values reported in ChEMBL document CHEMBL1145884, “Synthesis and biological activity of novel 1beta-methylcarbapenems with oxyiminopyrrolidinylamide moiety” (2003).
Converted amounts (≈) assume the structure as drawn. Each block holds one compound with its values, some of them ahead of it.

Columns and labels:
[1] = Compound was evaluated for its relative half life of hydrolysis to meropenem by partially purified porcine renal dihydropeptidase-I (DHP-I); format: functional; conditions: Sus scrofa
[2] = test system: Enterobacter cloacae; experiment: Compound was evaluated for its antibacterial activity against Enterobacter cloacae P99; format: functional
[3] = test system: Escherichia coli; experiment: Compound was evaluated for its antibacterial activity against Escherichia coli CCARM 1116 MDR; format: functional
[4] = test system: Escherichia coli; experiment: Compound was evaluated for its antibacterial activity against Escherichia coli CCARM 1117 MDR; format: functional
[5] = test system: Escherichia coli; experiment: Compound was evaluated for its antibacterial activity against Escherichia coli DC 0; format: functional
[6] = test system: Escherichia coli; experiment: Compound was evaluated for its antibacterial activity against Escherichia coli DC 2; format: functional
[7] = test system: Escherichia coli; experiment: Compound was evaluated for its antibacterial activity against Escherichia coli TEM; format: functional
[8] = test system: Escherichia coli; experiment: Antibacterial activity against Escherichia coli 078; format: functional
Procedure, shortened: (§1)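 MIC was determined by agar dilution on Mueller–Hinton medium.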

[9] = test system: Escherichia coli; experiment: Antibacterial activity against Escherichia coli 1507E; format: functional; procedure, shortened: as §1
[10] = test system: Escherichia coli; experiment: Compound was evaluated for its antibacterial activity against Escherichia coli 0157:H7; format: functional
[11] = test system: Escherichia coli; experiment: Compound was evaluated for its antibacterial activity against Escherichia coli ATCC 25922; format: functional
[12] = test system: Escherichia coli; experiment: Compound was evaluated for its antibacterial activity against Escherichia coli CCARM 1108 MDR; format: functional
[13] = test system: Escherichia coli; experiment: Compound was evaluated for its antibacterial activity against Escherichia coli CCARM 1109 MDR; format: functional
[14] = test system: Escherichia coli; experiment: Compound was evaluated for its antibacterial activity against Escherichia coli CCARM 1111 MDR; format: functional
[15] = test system: Escherichia coli; experiment: Compound was evaluated for its antibacterial activity against Escherichia coli CCARM 1112 MDR; format: functional
[16] = test system: Escherichia coli; experiment: Compound was evaluated for its antibacterial activity against Escherichia coli CCARM 1113 MDR; format: functional
[17] = test system: Escherichia coli; experiment: Compound was evaluated for its antibacterial activity against Escherichia coli CCARM 1114 MDR; format: functional
[18] = test system: Escherichia coli; experiment: Compound was evaluated for its antibacterial activity against Escherichia coli CCARM 1115 MDR; format: functional
[19] = test system: Enterobacter cloacae; experiment: Antibacterial activity against Enterobacter cloacae 1321E; format: functional; procedure, shortened: as §1
[20] = test system: Klebsiella pneumoniae; experiment: Compound was evaluated for its antibacterial activity against Klebsiella pneumoniae 9 ESBL; format: functional
[21] = test system: Klebsiella oxytoca; experiment: Compound was evaluated for its antibacterial activity against Klebsiella oxytoca 1082E; format: functional
[22] = test system: Klebsiella pneumoniae; experiment: Compound was evaluated for its antibacterial activity against Klebsiella pneumoniae 1 ESBL; format: functional
[23] = test system: Klebsiella pneumoniae; experiment: Compound was evaluated for its antibacterial activity against Klebsiella pneumoniae 10 ESBL; format: functional
[24] = test system: Klebsiella pneumoniae; experiment: Compound was evaluated for its antibacterial activity against Klebsiella pneumoniae 3 ESBL; format: functional
[25] = test system: Klebsiella pneumoniae; experiment: Compound was evaluated for its antibacterial activity against Klebsiella pneumoniae 4 ESBL; format: functional
[26] = test system: Klebsiella pneumoniae; experiment: Compound was evaluated for its antibacterial activity against Klebsiella pneumoniae 5 ESBL; format: functional
[27] = test system: Klebsiella aerogenes; experiment: Antibacterial activity against Klebsiella aerogenes 1522E; format: functional; procedure, shortened: as §1
[28] = test system: Pseudomonas aeruginosa; experiment: Compound was evaluated for its antibacterial activity against Pseudomonas aeruginosa 1 MDR; format: functional
[29] = test system: Pseudomonas aeruginosa; experiment: Compound was evaluated for its antibacterial activity against Pseudomonas aeruginosa 2 MDR; format: functional
[30] = test system: Pseudomonas aeruginosa; experiment: Compound was evaluated for its antibacterial activity against Pseudomonas aeruginosa ATCC 27853; format: functional
[31] = test system: Pseudomonas aeruginosa; experiment: Antibacterial activity against Pseudomonas aeruginosa 1771M; format: functional; procedure, shortened: as §1
[32] = test system: Pseudomonas aeruginosa; experiment: Antibacterial activity against Pseudomonas aeruginosa 9027; format: functional; procedure, shortened: as §1
[33] = test system: Shigella sonnei; experiment: Compound was evaluated for its antibacterial activity against Shigella sonnei ATCC 9290; format: functional
[34] = test system: Salmonella enteritidis; experiment: Compound was evaluated for its antibacterial activity against […] enteritidis; format: functional, Salmonella enterica subsp. enterica serovar Enteritidis; conditions: Salmonella enterica
[35] = test system: Salmonella enteritidis; experiment: Compound was evaluated for its antibacterial activity against […] enteritidis 1; format: functional, Salmonella enterica subsp. enterica serovar Enteritidis; conditions: Salmonella enterica
[36] = test system: Salmonella enteritidis; experiment: Compound was evaluated for its antibacterial activity against […] enteritidis 2; format: functional, Salmonella enterica subsp. enterica serovar Enteritidis; conditions: Salmonella enterica
[37] = test system: Salmonella enteritidis; experiment: Compound was evaluated for its antibacterial activity against […] enteritidis 3; format: functional, Salmonella enterica subsp. enterica serovar Enteritidis; conditions: Salmonella enterica
[38] = test system: Salmonella typhimurium; experiment: Antibacterial activity against Salmonella Typhimurium; format: functional, Salmonella enterica subsp. enterica serovar Typhimurium; conditions: Salmonella enterica; procedure, shortened: as §1
[39] = test system: Salmonella typhimurium; experiment: Compound was evaluated for its antibacterial activity against Salmonella Typhimurium; format: functional, Salmonella enterica subsp. enterica serovar Typhimurium; conditions: Salmonella enterica
[40] = test system: Salmonella typhimurium; experiment: Compound was evaluated for its antibacterial activity against Salmonella Typhimurium 1; format: functional, Salmonella enterica subsp. enterica serovar Typhimurium; conditions: Salmonella enterica
[41] = test system: Salmonella typhimurium; experiment: Compound was evaluated for its antibacterial activity against Salmonella Typhimurium 2; format: functional, Salmonella enterica subsp. enterica serovar Typhimurium; conditions: Salmonella enterica
[42] = test system: Shigella flexneri; experiment: Compound was evaluated for its antibacterial activity against Shigella flexneri ATCC 9199; format: functional
[43] = test system: Streptococcus pyogenes; experiment: Antibacterial activity against Streptococcus pyogenes 308A; format: functional
[44] = test system: Staphylococcus aureus; experiment: Antibacterial activity against Staphylococcus aureus 285; format: functional
[45] = test system: Staphylococcus aureus; experiment: Antibacterial activity against Staphylococcus aureus 503; format: functional
[46] = test system: Staphylococcus aureus; experiment: Antibacterial activity against Staphylococcus aureus SG 511; format: functional
[47] = test system: Escherichia coli; experiment: Compound was evaluated for its antibacterial activity against Escherichia coli CCARM 1110 MDR; format: functional
[48] = test system: Klebsiella pneumoniae; experiment: Compound was evaluated for its antibacterial activity against Klebsiella pneumoniae 2 ESBL; format: functional
[49] = test system: Klebsiella pneumoniae; experiment: Compound was evaluated for its antibacterial activity against Klebsiella pneumoniae 6 ESBL; format: functional
[50] = test system: Pseudomonas aeruginosa; experiment: Compound was evaluated for its antibacterial activity against Pseudomonas aeruginosa 3 MDR; format: functional
[51] = test system: Pseudomonas aeruginosa; experiment: Antibacterial activity against Pseudomonas aeruginosa 1592E
[52] = test system: Klebsiella pneumoniae; experiment: Compound was evaluated for its antibacterial activity against Klebsiella pneumoniae
[53] = test system: Klebsiella pneumoniae; experiment: as above; remark: listed apart in the source

SMILES: C[C@@H](O)[C@H]1C(=O)N2C(C(=O)O)=C(S[C@@H]3CN[C@H](C(=O)N(C)C)C3)[C@H](C)[C@H]12 [MEROPENEM]
- relative t1/2 (DHP-I hydrolysis vs meropenem) [1]: 1
- MIC [2]: 0.03 mg/L (≈ 0.0782 µM)
- MIC [3]: 0.03 mg/L (≈ 0.0782 µM)
- MIC [4]: 0.03 mg/L (≈ 0.0782 µM)
- MIC [5]: 0.03 mg/L (≈ 0.0782 µM)
- MIC [6]: 0.03 mg/L (≈ 0.0782 µM)
- MIC [7]: 0.016 mg/L (≈ 0.0417 µM)
- MIC [8]: 0.025 mg/L (≈ 0.0652 µM)
- MIC [9]: 0.025 mg/L (≈ 0.0652 µM)
- MIC [10]: 0.03 mg/L (≈ 0.0782 µM)
- MIC [11]: 0.016 mg/L (≈ 0.0417 µM)
- MIC [12]: 0.03 mg/L (≈ 0.0782 µM)
- MIC [13]: 0.03 mg/L (≈ 0.0782 µM)
- MIC [14]: 0.016 mg/L (≈ 0.0417 µM)
- MIC [15]: 0.016 mg/L (≈ 0.0417 µM)
- MIC [16]: 0.03 mg/L (≈ 0.0782 µM)
- MIC [17]: 0.03 mg/L (≈ 0.0782 µM)
- MIC [18]: 0.016 mg/L (≈ 0.0417 µM)
- MIC [19]: 0.025 mg/L (≈ 0.0652 µM)
- MIC [20]: 0.03 mg/L (≈ 0.0782 µM)
- MIC [21]: 0.06 mg/L (≈ 0.156 µM)
- MIC [22]: 0.03 mg/L (≈ 0.0782 µM)
- MIC [23]: 0.016 mg/L (≈ 0.0417 µM)
- MIC [24]: 0.06 mg/L (≈ 0.156 µM)
- MIC [25]: 0.016 mg/L (≈ 0.0417 µM)
- MIC [26]: 0.016 mg/L (≈ 0.0417 µM)
- MIC [27]: 0.049 mg/L (≈ 0.128 µM)
- MIC [28]: 1 mg/L (≈ 2.61 µM)
- MIC [29]: 8 mg/L (≈ 20.9 µM)
- MIC [30]: 0.5 mg/L (≈ 1.3 µM)
- MIC [31]: 0.049 mg/L (≈ 0.128 µM)
- MIC [32]: 0.195 mg/L (≈ 0.509 µM)
- MIC [33]: 0.03 mg/L (≈ 0.0782 µM)
- MIC [34]: 0.016 mg/L (≈ 0.0417 µM)
- MIC [35]: 0.016 mg/L (≈ 0.0417 µM)
- MIC [36]: 0.016 mg/L (≈ 0.0417 µM)
- MIC [37]: 0.03 mg/L (≈ 0.0782 µM)
- MIC [38]: 0.049 mg/L (≈ 0.128 µM)
- MIC [39]: 0.03 mg/L (≈ 0.0782 µM)
- MIC [40]: 0.03 mg/L (≈ 0.0782 µM)
- MIC [41]: 0.016 mg/L (≈ 0.0417 µM)
- MIC [42]: 0.03 mg/L (≈ 0.0782 µM)
- MIC [43]: 0.013 mg/L (≈ 0.0339 µM)
- MIC [44]: 0.195 mg/L (≈ 0.509 µM)
- MIC [45]: 0.098 mg/L (≈ 0.256 µM)
- MIC [46]: 0.195 mg/L (≈ 0.509 µM)
- MIC [47]: 0.016 mg/L (≈ 0.0417 µM)
- MIC [48]: 0.03 mg/L (≈ 0.0782 µM)
- MIC [49]: 0.03 mg/L (≈ 0.0782 µM)
- MIC [50]: 8 mg/L (≈ 20.9 µM)
- MIC [51]: 0.195 mg/L (≈ 0.509 µM)
- MIC [52]: 0.06 mg/L (≈ 0.156 µM)
- MIC [53]: 0.06 mg/L (≈ 0.156 µM)

- MIC [8]: 0.013 mg/L (≈ 0.0269 µM)
- MIC [9]: 0.025 mg/L (≈ 0.0518 µM)
- MIC [19]: 0.025 mg/L (≈ 0.0518 µM)
- MIC [27]: 0.049 mg/L (≈ 0.102 µM)
- MIC [31]: 0.195 mg/L (≈ 0.404 µM)
- MIC [32]: 0.391 mg/L (≈ 0.81 µM)
- MIC [38]: 0.049 mg/L (≈ 0.102 µM)
- MIC [43]: 0.013 mg/L (≈ 0.0269 µM)
- MIC [44]: 0.195 mg/L (≈ 0.404 µM)
- MIC [45]: 0.098 mg/L (≈ 0.203 µM)
- MIC [46]: 0.098 mg/L (≈ 0.203 µM)
- MIC [51]: 0.391 mg/L (≈ 0.81 µM)
SMILES: C[C@@H](O)[C@H]1C(=O)N2C(C(=O)O)=C(S[C@@H]3CN[C@H](C(=O)N4C/C(=N\O)C(C(=O)O)C4)C3)[C@H](C)[C@H]12 (some centres not stated)
- relative t1/2 (DHP-I hydrolysis vs meropenem) [1]: 0.54

SMILES: C[C@@H](O)[C@H]1C(=O)N2C(C(=O)O)=C(SCCNC=N)C[C@H]12 [IMIPENEM ANHYDROUS]
- relative t1/2 (DHP-I hydrolysis vs meropenem) [1]: 0.17
- MIC [8]: 0.195 mg/L (≈ 0.651 µM)
- MIC [9]: 0.195 mg/L (≈ 0.651 µM)
- MIC [19]: 0.195 mg/L (≈ 0.651 µM)
- MIC [27]: 0.391 mg/L (≈ 1.31 µM)
- MIC [31]: 0.195 mg/L (≈ 0.651 µM)
- MIC [32]: 0.781 mg/L (≈ 2.61 µM)
- MIC [38]: 0.781 mg/L (≈ 2.61 µM)
- MIC [43]: 0.007 mg/L (≈ 0.0234 µM)
- MIC [44]: 0.025 mg/L (≈ 0.0835 µM)
- MIC [45]: 0.013 mg/L (≈ 0.0434 µM)
- MIC [46]: 0.025 mg/L (≈ 0.0835 µM)
- MIC [51]: 0.781 mg/L (≈ 2.61 µM)

- MIC [8]: 0.013 mg/L (≈ 0.0255 µM)
- MIC [9]: 0.049 mg/L (≈ 0.096 µM)
- MIC [19]: 0.025 mg/L (≈ 0.049 µM)
- MIC [27]: 0.049 mg/L (≈ 0.096 µM)
- MIC [31]: 0.391 mg/L (≈ 0.766 µM)
- MIC [32]: 6.25 mg/L (≈ 12.2 µM)
- MIC [38]: 0.049 mg/L (≈ 0.096 µM)
- MIC [43]: 0.013 mg/L (≈ 0.0255 µM)
- MIC [44]: 0.391 mg/L (≈ 0.766 µM)
- MIC [45]: 0.195 mg/L (≈ 0.382 µM)
- MIC [46]: 0.195 mg/L (≈ 0.382 µM)
- MIC [51]: 3.12 mg/L (≈ 6.12 µM)
SMILES: CCOC(=O)C1CN(C(=O)[C@@H]2C[C@H](SC3=C(C(=O)O)N4C(=O)[C@H]([C@@H](C)O)[C@H]4[C@H]3C)CN2)C/C1=N\O (some centres not stated)
- relative t1/2 (DHP-I hydrolysis vs meropenem) [1]: 0.26
